Experimental data from ChEMBL document CHEMBL4330069, “Boosting the efficacy of anti-MRSA β-lactam antibiotics via an easily accessible, non-cytotoxic and orally bioavailable FtsZ inhibitor” (Eur J Med Chem, 2019).
≈ marks a conversion by molar mass, not a printed value.

Legend:
Type in all cases: functional
Staphylococcus aureus [1] = experiment: Synergistic antibacterial activity against multidrug-resistant Staphylococcus aureus isolate 254 in presence of methicillin by broth microdilution assay
Outline: (§1)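 CLSI broth microdilution on clinical MRSA isolates. MICs were measured for the β-lactam alone, the test agent alone and the two combined. Compounds were dissolved in DMSO, and growth inhibition was scored by eye. FIC index is the sum, over both agents, of MIC in combination divided by MIC alone. An FIC index ≤0.5 was taken as synergy.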

Staphylococcus aureus [2] = experiment: Synergistic antibacterial activity against multidrug-resistant Staphylococcus aureus isolate 2516 in presence of cloxacillin by broth microdilution assay; outline: as §1
Staphylococcus aureus [3] = experiment: Synergistic antibacterial activity against multidrug-resistant Staphylococcus aureus isolate 1344 assessed as fractional Inhibitory concentration index in presence of amoxicillin by broth microdilution assay
Outline: (§2)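 CLSI broth microdilution run on clinical MRSA isolates with each β-lactam alone, the test agent alone, and the two combined; agents dissolved in DMSO. Growth inhibition was read by eye. FIC index = FIC(compound) + FIC(β-lactam), where each FIC is the MIC in combination divided by the MIC alone. An index ≤0.5 was taken as synergy.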

Staphylococcus aureus [4] = experiment: Synergistic antibacterial activity against multidrug-resistant Staphylococcus aureus isolate 774 in presence of amoxicillin by broth microdilution assay
Staphylococcus aureus [5] = experiment: Synergistic antibacterial activity against multidrug-resistant Staphylococcus aureus isolate 1402 in presence of cloxacillin by broth microdilution assay
Outline: (§3)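 Clinical MRSA isolate panel; compound and β-lactam tested alone and in combination by CLSI broth microdilution, compounds dissolved in DMSO, growth inhibition scored by eye, run in duplicate. FIC index = FIC(compound) + FIC(drug), each the MIC in combination divided by the MIC alone; an index ≤ 0.5 was called synergy.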

Staphylococcus aureus [6] = experiment: Synergistic antibacterial activity against multidrug-resistant Staphylococcus aureus isolate 3589 in presence of cefuroxime by broth microdilution assay
Staphylococcus aureus [7] = experiment: Synergistic antibacterial activity against multidrug-resistant Staphylococcus aureus isolate 757 in presence of meropenem by broth microdilution assay
Staphylococcus aureus [8] = experiment: Synergistic antibacterial activity against multidrug-resistant Staphylococcus aureus isolate 254 assessed as fractional Inhibitory concentration index in presence of cefuroxime by broth microdilution assay
Staphylococcus aureus [9] = experiment: Synergistic antibacterial activity against multidrug-resistant Staphylococcus aureus isolate 1344 in presence of meropenem by broth microdilution assay; outline: as §3
Staphylococcus aureus [10] = experiment: Synergistic antibacterial activity against multidrug-resistant Staphylococcus aureus isolate 256 assessed as fractional Inhibitory concentration index in presence of amoxicillin by broth microdilution assay
Staphylococcus aureus [11] = experiment: Synergistic antibacterial activity against multidrug-resistant Staphylococcus aureus isolate 1749 assessed as fractional Inhibitory concentration index in presence of cefuroxime by broth microdilution assay; outline: as §2
Staphylococcus aureus [12] = experiment: Synergistic antibacterial activity against multidrug-resistant Staphylococcus aureus isolate 200 in presence of amoxicillin by broth microdilution assay; outline: as §3
Staphylococcus aureus [13] = experiment: Synergistic antibacterial activity against multidrug-resistant Staphylococcus aureus isolate 2919 assessed as fractional Inhibitory concentration index in presence of cefuroxime by broth microdilution assay
Staphylococcus aureus [14] = experiment: Antibacterial activity against Staphylococcus aureus ATCC 29213 harboring FtsZ 32 mutation after 20 hrs; conditions: ATCC 29213, 20 h
Outline: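 Broth microdilution MIC per CLSI guidelines, compounds dissolved in DMSO. Resistant mutants were selected by serial passage of ATCC 29213 in LB at 37 °C with shaking at 250 rpm. Each 20 h culture started at half the MIC, and the concentration was doubled at each transfer. Growth inhibition was read by eye, in duplicate.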

Staphylococcus aureus [15] = experiment: Synergistic antibacterial activity against multidrug-resistant Staphylococcus aureus isolate 1749 in presence of meropenem by broth microdilution assay; outline: as §3
Staphylococcus aureus [16] = experiment: Synergistic antibacterial activity against multidrug-resistant Staphylococcus aureus isolate 1717 assessed as fractional Inhibitory concentration index in presence of cloxacillin by broth microdilution assay; outline: as §2
Staphylococcus aureus [17] = experiment: Synergistic antibacterial activity against multidrug-resistant Staphylococcus aureus isolate 2895 assessed as fractional Inhibitory concentration index in presence of meropenem by broth microdilution assay
Staphylococcus aureus [18] = experiment: Synergistic antibacterial activity against multidrug-resistant Staphylococcus aureus isolate 1136 in presence of methicillin by broth microdilution assay; outline: as §3
Staphylococcus aureus [19] = experiment: Antibacterial activity against multidrug-resistant Staphylococcus aureus isolate 2490 by broth microdilution assay
Outline: (§4)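 Broth microdilution MIC per CLSI guidelines against clinical MRSA isolates, for β-lactams and test compound alone and in combination. Compounds were dissolved in DMSO. Growth was read by eye, in duplicate. FIC index = FIC(compound) + FIC(drug); synergy defined as FIC index ≤0.5.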

Staphylococcus aureus [20] = experiment: Synergistic antibacterial activity against multidrug-resistant Staphylococcus aureus isolate 1449 in presence of meropenem by broth microdilution assay; outline: as §3
Staphylococcus aureus [21] = experiment: Synergistic antibacterial activity against multidrug-resistant Staphylococcus aureus isolate 3580 in presence of methicillin by broth microdilution assay
Staphylococcus aureus [22] = experiment: Synergistic antibacterial activity against multidrug-resistant Staphylococcus aureus isolate 3332 assessed as fractional Inhibitory concentration index in presence of amoxicillin by broth microdilution assay
Staphylococcus aureus [23] = experiment: Antibacterial activity against multidrug-resistant Staphylococcus aureus isolate 2224 by broth microdilution assay; outline: as §4
Staphylococcus aureus [24] = experiment: Synergistic antibacterial activity against multidrug-resistant Staphylococcus aureus isolate 3411 assessed as fractional Inhibitory concentration index in presence of amoxicillin by broth microdilution assay
Staphylococcus aureus [25] = experiment: Synergistic antibacterial activity against multidrug-resistant Staphylococcus aureus isolate 2224 in presence of meropenem by broth microdilution assay; outline: as §3
Staphylococcus aureus [26] = experiment: Synergistic antibacterial activity against multidrug-resistant Staphylococcus aureus isolate 774 in presence of cloxacillin by broth microdilution assay
Staphylococcus aureus [27] = experiment: Synergistic antibacterial activity against multidrug-resistant Staphylococcus aureus isolate 2895 in presence of cloxacillin by broth microdilution assay; outline: as §1
Staphylococcus aureus [28] = experiment: Synergistic antibacterial activity against multidrug-resistant Staphylococcus aureus isolate 1717 in presence of meropenem by broth microdilution assay; outline: as §3
Staphylococcus aureus [29] = experiment: Antibacterial activity against multidrug-resistant Staphylococcus aureus isolate 1344 by broth microdilution assay; outline: as §4
Staphylococcus aureus [30] = experiment: Synergistic antibacterial activity against multidrug-resistant Staphylococcus aureus isolate 417 assessed as fractional Inhibitory concentration index in presence of meropenem by broth microdilution assay
Staphylococcus aureus [31] = experiment: Synergistic antibacterial activity against multidrug-resistant Staphylococcus aureus isolate 85 in presence of methicillin by broth microdilution assay
Staphylococcus aureus [32] = experiment: Synergistic antibacterial activity against multidrug-resistant Staphylococcus aureus isolate 1402 in presence of methicillin by broth microdilution assay; outline: as §3
Staphylococcus aureus [33] = experiment: Synergistic antibacterial activity against multidrug-resistant Staphylococcus aureus isolate 417 assessed as fractional Inhibitory concentration index in presence of amoxicillin by broth microdilution assay
Staphylococcus aureus [34] = experiment: Synergistic antibacterial activity against multidrug-resistant Staphylococcus aureus isolate 417 in presence of amoxicillin by broth microdilution assay
Staphylococcus aureus [35] = experiment: Synergistic antibacterial activity against multidrug-resistant Staphylococcus aureus isolate 254 in presence of cloxacillin by broth microdilution assay; outline: as §1
Staphylococcus aureus [36] = experiment: Antibacterial activity against multidrug-resistant Staphylococcus aureus isolate 1749 by broth microdilution assay; outline: as §4
Staphylococcus aureus [37] = experiment: Antibacterial activity against multidrug-resistant Staphylococcus aureus isolate 2516 by broth microdilution assay; outline: as §4
Staphylococcus aureus [38] = experiment: Synergistic antibacterial activity against multidrug-resistant Staphylococcus aureus isolate 3267 assessed as fractional Inhibitory concentration index in presence of amoxicillin by broth microdilution assay

Compound: CCCCCCCCCNc1ccc(F)c(C(N)=O)c1F
- MIC (Staphylococcus aureus [1]): 4 µg/mL
- MIC (Staphylococcus aureus [2]): 2 µg/mL
- fractional inhibitory concentration index (FICI) (Staphylococcus aureus [3]): 1.1
- MIC (Staphylococcus aureus [4]): 8 µg/mL
- MIC (Staphylococcus aureus [5]): 1 µg/mL
- MIC (Staphylococcus aureus [6]): 2 µg/mL
- MIC (Staphylococcus aureus [7]): 16 µg/mL
- fractional inhibitory concentration index (FICI) (Staphylococcus aureus [8]): 0.3
- MIC (Staphylococcus aureus [9]): 16 µg/mL
- fractional inhibitory concentration index (FICI) (Staphylococcus aureus [10]): 0.1
- fractional inhibitory concentration index (FICI) (Staphylococcus aureus [11]): 1.1
- MIC (Staphylococcus aureus [12]): 8 µg/mL
- fractional inhibitory concentration index (FICI) (Staphylococcus aureus [13]): 0.3
- MIC (Staphylococcus aureus [14]): 32 µg/mL (≈ 107 µM)
- MIC (Staphylococcus aureus [15]): 4 µg/mL
- fractional inhibitory concentration index (FICI) (Staphylococcus aureus [16]): 2.5
- fractional inhibitory concentration index (FICI) (Staphylococcus aureus [17]): 2.1
- MIC (Staphylococcus aureus [18]): 4 µg/mL
- MIC (Staphylococcus aureus [19]): 16 µg/mL (≈ 53.6 µM)
- MIC (Staphylococcus aureus [20]): 4 µg/mL
- MIC (Staphylococcus aureus [21]): 2 µg/mL
- fractional inhibitory concentration index (FICI) (Staphylococcus aureus [22]): 0.6
- MIC (Staphylococcus aureus [23]): 1020 µg/mL (≈ 3430 µM)
- fractional inhibitory concentration index (FICI) (Staphylococcus aureus [24]): 2
- MIC (Staphylococcus aureus [25]): 8 µg/mL
- MIC (Staphylococcus aureus [26]): 1 µg/mL
- MIC (Staphylococcus aureus [27]): 2 µg/mL
- MIC (Staphylococcus aureus [28]): 2 µg/mL
- MIC (Staphylococcus aureus [29]): 16 µg/mL (≈ 53.6 µM)
- fractional inhibitory concentration index (FICI) (Staphylococcus aureus [30]): 0.2
- MIC (Staphylococcus aureus [31]): 4 µg/mL
- MIC (Staphylococcus aureus [32]): 2 µg/mL
- fractional inhibitory concentration index (FICI) (Staphylococcus aureus [33]): 0.3
- MIC (Staphylococcus aureus [34]): 8 µg/mL
- MIC (Staphylococcus aureus [35]): 2 µg/mL
- MIC (Staphylococcus aureus [36]): 2 µg/mL (≈ 6.7 µM)
- MIC (Staphylococcus aureus [37]): 32 µg/mL (≈ 107 µM)
- fractional inhibitory concentration index (FICI) (Staphylococcus aureus [38]): 0.3
